Experimental data taken from ChEMBL document CHEMBL1137814, “Bitungolides A-F, new polyketides from the Indonesian sponge Theonella cf. swinhoei” (J Nat Prod, 2002).
Active and inactive are the calls of the source. No cut-off for these calls is given here.

Legend:
[1] = molecular target: Dual specificity protein phosphatase 3 (Homo sapiens) (UniProt P51452); assay: Inhibition of VHR expressed in Escherichia coli BL21([…])
Procedure, shortened: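 VHR dual-specificity phosphatase overexpressed in E. coli BL21(DE3). Assays run in triplicate. Compounds tested at 100 µg/mL (some at 30 µg/mL). References were tautomycin at 30 ng/mL and RK-682 at 10 µg/mL.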

Homo sapiens = organism: Homo sapiens; assay: Inhibition of PP2A from human red blood cells
Procedure, shortened: (§1)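 PP1 (rabbit skeletal muscle) and PP2A (human red blood cells), commercial enzymes. In vitro assays run in duplicate. Compounds tested at 10 µg/mL, with tautomycin at 30 ng/mL as reference.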

brain [2] = assay: Induction of actin assembly in bovine brain cells by turbidimetric assay; format: cell-based; conditions: Bos taurus
Oryctolagus cuniculus = organism: Oryctolagus cuniculus; assay: Inhibition of rabbit muscle PP1; procedure, shortened: as §1
[3] = Cytotoxicity against rat 3Y1 cells at 10 ug/ml by flow cytometry; format: cell-based
Procedure, shortened: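 Rat normal fibroblast 3Y1 cells grown in Dulbecco's modified MEM with 10% fetal calf serum, humidified 5% CO2. Cell-cycle progression after treatment assessed by flow cytometry.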

[4] = Inhibition of PTP-S2
Procedure, shortened: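 PTP-S2 overexpressed in E. coli BL21(DE3). Phosphatase assays run in triplicate. Compounds tested at 10 µg/mL, with tautomycin at 30 ng/mL as reference.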

brain [5] = assay: Induction of microtubule assembly in bovine brain cells by turbidimetric assay; format: cell-based; conditions: Bos taurus
Procedure, shortened: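 Turbidity assay: microtubule protein at 2.0 mg/mL in Mes buffer incubated at 37 °C. Absorbance at 350 nm followed over time.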

3Y1 cell line = assay: Induction of morphological changes in rat 3Y1 cells by indirect immunofluorescence technique; format: functional, cell-based
Procedure, shortened: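 3Y1 rat fibroblasts cultured in DMEM plus 10% fetal calf serum under humidified 5% CO2. Cytoskeletal changes after treatment visualized by indirect immunofluorescence microscopy.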

Sequence of Dual specificity protein phosphatase 3 (Homo sapiens) (P51452 whole entry, looked up): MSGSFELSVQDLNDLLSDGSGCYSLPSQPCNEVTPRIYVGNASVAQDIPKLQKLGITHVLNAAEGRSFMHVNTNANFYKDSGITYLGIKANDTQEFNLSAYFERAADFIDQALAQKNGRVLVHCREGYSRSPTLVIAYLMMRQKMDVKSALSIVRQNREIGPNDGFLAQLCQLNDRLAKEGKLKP

Structure (SMILES)	Activity [1]	Activity (Homo sapiens)	Activity (brain [2])	Activity (Oryctolagus cuniculus)	Activity [3]	Activity [4]	Activity (brain [5])	Activity (3Y1 cell line)
CC[C@@H]1C=CC(=O)O[C@@H]1[C@H](C)C[C@@H](C)[C@@H](O)C[C@H](O)/C=C\C=C/c1cccc(O)c1Cl [BITUNGOLIDE A]	inactive	inactive	inactive	inactive	Active	inactive	inactive	inactive
CC[C@@H]1C=CC(=O)O[C@@H]1[C@H](C)C[C@@H](C)[C@@H](O)C[C@H](O)/C=C/C=C/c1cccc(O)c1Cl [BITUNGOLIDE B]	inactive	inactive	inactive	inactive	Active	inactive	inactive	inactive
CC[C@@H]1C=CC(=O)O[C@@H]1[C@H](C)C[C@@H](C)[C@@H](O)C[C@H](O)/C=C\C=C\c1cccc(O)c1Cl [BITUNGOLIDE C]	inactive	inactive	inactive	inactive	Active	inactive	inactive	inactive
CC[C@@H]1C=CC(=O)O[C@@H]1[C@H](C)C[C@@H](C)[C@@H](O)C[C@H](O)/C=C/C=C\c1cccc(O)c1Cl [BITUNGOLIDE D]	inactive	inactive	inactive	inactive	Active	inactive	inactive	inactive
CC[C@@H]1C=CC(=O)O[C@@H]1[C@H](C)C[C@@H](C)[C@@H](O)C[C@H](O)/C=C/C=C/c1ccccc1 [BITUNGOLIDE E]	inactive	inactive	inactive	inactive	Active	inactive	inactive	inactive
CC[C@@H]1C=CC(=O)O[C@@H]1[C@H](C)CC[C@@H](O)C[C@H](O)/C=C/C=C/c1ccccc1 [BITUNGOLIDE F]	inactive	inactive	inactive	inactive	Active	inactive	inactive	inactive
